Measured values published in ChEMBL document CHEMBL4196155 (J Med Chem, 2018).
Calls of active or inactive are those of the source. The rule behind the calls is not given here.

Tests used:
[1] = molecular target: T1, Fatty-acid amide hydrolase 1 (Rattus norvegicus, UniProt P97612); assay: Inhibition of FAAH1 in Wistar rat brain homogenates using [3H]anandamide as substrate incubated for 30 mins by liquid scintillation counting method
T1 sequence (P97612 whole entry): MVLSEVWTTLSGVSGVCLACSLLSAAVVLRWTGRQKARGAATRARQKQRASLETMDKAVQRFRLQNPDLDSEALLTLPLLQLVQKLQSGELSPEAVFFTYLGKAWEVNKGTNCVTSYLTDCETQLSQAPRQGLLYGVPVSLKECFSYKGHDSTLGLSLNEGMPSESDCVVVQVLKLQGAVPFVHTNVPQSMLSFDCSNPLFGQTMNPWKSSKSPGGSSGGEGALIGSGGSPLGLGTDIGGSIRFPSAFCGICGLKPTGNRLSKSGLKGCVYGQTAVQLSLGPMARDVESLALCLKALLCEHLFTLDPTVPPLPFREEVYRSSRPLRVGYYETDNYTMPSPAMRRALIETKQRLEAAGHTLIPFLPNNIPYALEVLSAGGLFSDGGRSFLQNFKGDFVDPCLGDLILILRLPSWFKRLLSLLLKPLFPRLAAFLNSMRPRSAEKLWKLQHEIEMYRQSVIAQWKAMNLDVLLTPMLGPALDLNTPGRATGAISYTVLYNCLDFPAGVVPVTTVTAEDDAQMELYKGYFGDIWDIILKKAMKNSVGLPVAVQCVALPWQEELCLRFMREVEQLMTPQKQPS
Method in brief: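 Wistar rat brain homogenised in ice-cold Tris 50 mM pH 7.5 with 0.32 M sucrose, spun 1,000 × g 10 min at 4 °C; supernatant used. Homogenate (50 μg protein) incubated 30 min at 37 °C in Tris 50 mM pH 7.5, 0.05% fatty-acid-free BSA, 10 μM anandamide plus [3H]anandamide (20,000 cpm), varying compound concentrations, final DMSO 1%. Stopped with CHCl3/MeOH 1:1; aqueous [3H]ethanolamine counted. IC50 from at least two determinations.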

Oryctolagus cuniculus [2] = assay: Reduction in hypertonic saline solution-induced elevated intraocular pressure in New Zealand White rabbit at 1 mM dosed topically before hypertonic saline solution injection measured after 60 mins; format: functional, organism-based
Method in brief: (§1)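 Male SPF New Zealand albino rabbits, 2–2.5 kg, four per compound. 0.05 mL of 1 mM solution in 0.9% NaCl, 0.1% DMSO, 0.1% EtOH was dropped into one eye, vehicle into the other, before intravitreal 0.1 mL 5% hypertonic saline. IOP was read by tonometry after oxybuprocaine 0.2% once the rise had stabilised at 30–40 mm Hg, then after treatment. Analysis by 2-way ANOVA with Bonferroni.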

[3] = molecular target: T2, Melatonin receptor type 1B (Homo sapiens) (UniProt P49286); assay: Intrinsic agonist activity at human MT2 receptor expressed in […] NIH/3T3 cell membranes assessed as induction of G protein activation incubated for 30 mins by [35S]GTPgammaS binding assay relative to melatonin; format: functional
T2 sequence (whole entry): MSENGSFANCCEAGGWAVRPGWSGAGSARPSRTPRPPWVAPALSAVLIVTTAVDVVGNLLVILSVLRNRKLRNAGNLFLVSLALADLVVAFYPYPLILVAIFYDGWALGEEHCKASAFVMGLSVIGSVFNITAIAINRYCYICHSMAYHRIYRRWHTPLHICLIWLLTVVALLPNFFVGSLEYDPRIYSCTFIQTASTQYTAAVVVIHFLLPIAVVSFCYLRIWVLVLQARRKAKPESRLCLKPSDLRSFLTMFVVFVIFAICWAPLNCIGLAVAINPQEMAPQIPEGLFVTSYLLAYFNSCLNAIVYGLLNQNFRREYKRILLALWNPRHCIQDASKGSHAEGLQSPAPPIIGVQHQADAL
Method in brief: (§2)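 NIH3T3 membranes bearing cloned human MT1 or MT2 (15–25 μg protein) incubated 30 min at 30 °C with [35S]GTPγS 0.3–0.5 nM, GDP 50 μM, NaCl 100 mM, MgCl2 3 mM. […] Maximal stimulation above basal was divided by that of 100 nM MLT in the same experiment. Run in triplicate.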

[4] = molecular target: T3, Melatonin receptor type 1A (Homo sapiens, UniProt P48039); assay: Intrinsic agonist activity at human MT1 receptor expressed in […] NIH/3T3 cell membranes assessed as induction of G protein activation incubated for 30 mins by [35S]GTPgammaS binding assay relative to melatonin; format: functional; method in brief: as §2
[5] = molecular target: T4, Melatonin receptor type 1B (Homo sapiens, UniProt P49286); assay: biochemical
T4 sequence (P49286 whole entry): T2 sequence (whole entry)

Oryctolagus cuniculus [6] = assay: Reduction in hypertonic saline solution-induced elevated intraocular pressure in New Zealand White rabbit at 1 mM dosed topically before hypertonic saline solution injection measured after 120 mins; format: functional, organism-based; method in brief: as §1
[7] = molecular target: T3, Melatonin receptor type 1A; assay: biochemical
Oryctolagus cuniculus [8] = assay: Reduction in hypertonic saline solution-induced elevated intraocular pressure in New Zealand White rabbit at 1 mM dosed topically before hypertonic saline solution injection measured after 240 mins; format: functional, organism-based; method in brief: as §1

T3 sequence (P48039 whole entry): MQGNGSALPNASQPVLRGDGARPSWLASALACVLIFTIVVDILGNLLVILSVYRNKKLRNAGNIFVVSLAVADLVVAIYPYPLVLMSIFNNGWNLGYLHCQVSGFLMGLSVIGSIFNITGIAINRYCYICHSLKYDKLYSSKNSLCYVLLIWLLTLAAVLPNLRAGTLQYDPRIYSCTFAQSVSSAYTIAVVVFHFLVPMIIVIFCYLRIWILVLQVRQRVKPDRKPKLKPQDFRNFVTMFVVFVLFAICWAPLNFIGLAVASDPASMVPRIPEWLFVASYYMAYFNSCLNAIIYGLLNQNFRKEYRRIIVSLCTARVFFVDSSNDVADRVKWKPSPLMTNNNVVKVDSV

Structure (SMILES)	IC50 [1] [µM]	Activity (Oryctolagus cuniculus [2])	Intrinsic activity [3]	Intrinsic activity [4]	Ki [5] [µM]	Activity (Oryctolagus cuniculus [6])	Ki [7] [µM]	Activity (Oryctolagus cuniculus [8])
CC(=O)NCCc1c[nH]c2ccc(OCCCCCCNC(=O)Oc3cccc(-c4ccccc4)c3)cc12	0.00238	Active	1.02	0.73	0.00457	inactive	0.00603	inactive
CC(=O)NCCN(C)c1cccc(OCCCCCCOc2cccc(O)c2)c1	–	–	0.57	0.62	0.331	–	0.0589	–
CC(=O)NCCN(C)c1cccc(OCCCCCCN)c1	–	–	0.08	0.34	0.398	–	0.447	–
COc1ccc2[nH]cc(CCNC(C)=O)c2c1	–	Active	–	–	–	inactive	–	–
CC(=O)NCCN(C)c1cccc(OCCCCCCOc2cccc(OC(=O)NC3CCCCC3)c2)c1	0.197	–	0.71	0.71	0.295	–	0.0275	–
CC(=O)NCCN(C)c1cccc(OCCCCCCNC(=O)Oc2cccc(-c3ccccc3)c2)c1	0.00134	–	0.75	0.7	0.0331	–	0.0214	–
CC(=O)NCCN(C)c1cccc(OCCCCCCNC(=O)Oc2cccc(-c3cccc(O)c3)c2)c1	0.00036	inactive	0.94	0.89	0.0269	Active	0.0295	–
CC(=O)NCCN(C)c1cccc(OCCCCNC(=O)Oc2cccc(-c3ccccc3)c2)c1	0.00145	–	0.39	0.64	0.0447	–	0.0129	–
NC(=O)c1cccc(-c2cccc(OC(=O)NC3CCCCC3)c2)c1	–	Active	–	–	–	inactive	–	–
CCC(=O)NCCN(C)c1cccc(OCCCCCCNC(=O)Oc2cccc(-c3ccccc3)c2)c1	0.00307	–	0.88	0.77	0.0191	–	0.0162	–
CC(=O)NCCN(C)c1cccc(OCCCCOc2cccc(OC(=O)NC3CCCCC3)c2)c1	0.184	–	0.05	0.07	0.0537	–	0.0347	–
CC(=O)NCCN(C)c1cccc(OCCCCN)c1	–	–	0.35	0.32	12.9	–	3.09	–
CC(=O)NCCN(C)c1cccc(OCCCCCCNC(=O)Oc2cccc(-c3cccc(C(N)=O)c3)c2)c1	0.00043	inactive	1.01	0.79	0.0155	Active	0.0389	–
CC(=O)NCCN(C)c1cccc(OCCCCOc2cccc(O)c2)c1	–	–	0.18	0.27	0.603	–	0.186	–
CC(=O)NCCc1c(Br)[nH]c2ccc(OCCCCCCNC(=O)Oc3cccc(-c4ccccc4)c3)cc12	0.00085	–	0.97	0.73	0.0017	Active	0.000776	Active
CC(=O)NCCc1c[nH]c2ccc(OCCCCCCCCNC(=O)Oc3cccc(-c4ccccc4)c3)cc12	0.004	Active	0.53	0.73	0.00631	inactive	0.0049	inactive
CC(=O)NCCN(C)c1cccc(OCCCCCCCCNC(=O)Oc2cccc(-c3ccccc3)c2)c1	0.00063	inactive	0.96	0.85	0.0324	Active	0.0316	–
